Active and inactive are the calls of the source.
Experiments:
Rattus norvegicus [1] = organism: Rattus norvegicus; assay: Inhibition of K+ depolarization-induced [3H]D-aspartate efflux in Sprague-Dawley rat synaptosome preincubated at 0.1 uM for 8 mins by liquid scintillation counting; format: functional, tissue-based; details: Brain
In short: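 Purified rat cerebrocortical synaptosomes loaded with [3H]D-aspartate and superfused. Depolarization with KCl added for 120 s. Compound added 8 min before K+ depolarization. Evoked efflux measured as mean ± SEM of 3−12 independent experiments in triplicate.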

Rattus norvegicus [2] = assay: Antinociceptive activity against carrageenan-induced hyperalgesia in rat assessed as paw pressure at 10 mg/kg, po measured after 90 mins (reference value: 34.8 +/- 3.1 g); format: functional
In short: (§1)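 Rats received intraplantar carrageenan before oral dosing. Paw-pressure withdrawal threshold (g) was measured before treatment and at 15, 30, 60 and 90 min after it. Carrageenan-injected rats given vehicle served as reference, with saline-injected rats as a further control.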

Rattus norvegicus [3] = assay: Antinociceptive activity against carrageenan-induced hyperalgesia in rat assessed as paw pressure at 60 mg/kg, po measured after 30 mins (reference value: 30.6 +/- 3.2 g); format: functional; in short: as §1
Rattus norvegicus [4] = assay: Antinociceptive activity against carrageenan-induced paw edema in rat assessed as paw edema volume at 60 mg/kg, po measured after 30 mins (reference value: 2.71+/- 0.08 ml); format: functional
Rattus norvegicus [5] = assay: Antinociceptive activity against carrageenan-induced hyperalgesia in rat assessed as paw pressure at 40 mg/kg, po measured after 30 mins (reference value: 30.6 +/- 3.2 g); format: functional; in short: as §1
Rattus norvegicus [6] = assay: Antinociceptive activity against carrageenan-induced hyperalgesia in rat assessed as paw pressure at 40 mg/kg, po measured after 60 mins (reference value: 31.8 +/- 2.2 g); format: functional; in short: as §1
Rattus norvegicus [7] = assay: Antinociceptive activity against carrageenan-induced hyperalgesia in rat assessed as paw pressure at 60 mg/kg, po measured after 90 mins (reference value: 34.8 +/- 3.1 g); format: functional; in short: as §1
Rattus norvegicus [8] = assay: Antinociceptive activity against carrageenan-induced hyperalgesia in rat assessed as paw pressure at 40 mg/kg, po measured after 90 mins (reference value: 34.8 +/- 3.1 g); format: functional; in short: as §1
Rattus norvegicus [9] = assay: Antinociceptive activity against carrageenan-induced paw edema in rat assessed as paw edema volume at 40 mg/kg, po measured after 30 mins (reference value: 2.71+/- 0.08 ml); format: functional
Rattus norvegicus [10] = assay: Antinociceptive activity against carrageenan-induced hyperalgesia in rat assessed as paw pressure at 60 mg/kg, po measured after 15 mins (reference value: 32.8 +/- 2.9 g); format: functional; in short: as §1
Rattus norvegicus [11] = assay: Antinociceptive activity against carrageenan-induced hyperalgesia in rat assessed as paw pressure at 60 mg/kg, po measured after 60 mins (reference value: 31.8 +/- 2.2 g); format: functional; in short: as §1
Rattus norvegicus [12] = assay: Antinociceptive activity against carrageenan-induced hyperalgesia in rat assessed as paw pressure at 10 mg/kg, po measured after 60 mins (reference value: 31.8 +/- 2.2 g); format: functional; in short: as §1
Rattus norvegicus [13] = assay: Antinociceptive activity against carrageenan-induced paw edema in rat assessed as paw edema volume at 10 mg/kg, po measured after 30 mins (reference value: 2.71+/- 0.08 ml); format: functional
Rattus norvegicus [14] = assay: Antinociceptive activity against carrageenan-induced hyperalgesia in rat assessed as paw pressure at 40 mg/kg, po measured after 15 mins (reference value: 32.8 +/- 2.9 g); format: functional; in short: as §1
Mus musculus [15] = assay: Analgesic activity in Swiss albino mouse assessed as inhibition of acetic acid-induced abdominal contraction at 10 to 60 mg/kg, po measured after 30 mins; format: functional, organism-based; details: Abdominal cavity
Rattus norvegicus [16] = assay: Antinociceptive activity against carrageenan-induced hyperalgesia in rat assessed as paw pressure at 10 mg/kg, po measured after 30 mins (reference value: 30.6 +/- 3.2 g); format: functional; in short: as §1
[17] = target: T1, P2X purinoceptor 7 (Rattus norvegicus) (UniProt Q64663); assay: Antagonist activity at P2X7 in Sprague-Dawley rat synaptosome assessed as inhibition of BzATP-induced [3H]D-aspartate efflux preincubated at 0.1 uM for 8 mins by liquid scintillation counting in absence of extracellular Ca2+; details: Brain
T1 sequence (whole entry): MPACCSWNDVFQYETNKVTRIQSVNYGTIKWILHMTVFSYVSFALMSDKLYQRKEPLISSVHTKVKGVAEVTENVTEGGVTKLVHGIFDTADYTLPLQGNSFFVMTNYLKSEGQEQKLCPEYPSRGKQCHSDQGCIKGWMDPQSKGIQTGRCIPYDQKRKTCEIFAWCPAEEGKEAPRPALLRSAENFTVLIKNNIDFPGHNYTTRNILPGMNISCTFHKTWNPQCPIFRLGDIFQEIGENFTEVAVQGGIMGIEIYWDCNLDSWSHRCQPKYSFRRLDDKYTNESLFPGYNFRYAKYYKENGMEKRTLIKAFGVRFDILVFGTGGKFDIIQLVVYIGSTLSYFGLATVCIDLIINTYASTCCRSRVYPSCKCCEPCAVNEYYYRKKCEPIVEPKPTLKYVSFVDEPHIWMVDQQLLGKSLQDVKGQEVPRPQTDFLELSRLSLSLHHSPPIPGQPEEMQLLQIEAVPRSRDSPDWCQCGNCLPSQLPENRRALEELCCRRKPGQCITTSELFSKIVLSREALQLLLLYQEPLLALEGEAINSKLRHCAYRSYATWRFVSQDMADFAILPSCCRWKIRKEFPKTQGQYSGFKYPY
In short: (§2)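 Purified rat cerebrocortical synaptosomes loaded with [3H]D-aspartate and superfused. 100 μM BzATP added for 120 s. Compound added 8 min before BzATP. Ca2+-free conditions used medium with 0.5 mM EGTA, added 18 min before BzATP. Log concentration–response for inhibition of evoked efflux. Mean ± SEM of 3−12 independent experiments in triplicate.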

[18] = target: T1, P2X purinoceptor 7 (Rattus norvegicus); assay: Antagonist activity at P2X7 in Sprague-Dawley rat synaptosome assessed as inhibition of BzATP-induced [3H]D-aspartate efflux preincubated at 0.1 uM for 8 mins by liquid scintillation counting; details: Brain; in short: as §2
Rattus norvegicus [19] = assay: Antinociceptive activity against carrageenan-induced hyperalgesia in rat assessed as paw pressure at 10 mg/kg, po measured after 15 mins (reference value: 32.8 +/- 2.9 g); format: functional; in short: as §1
Mus musculus [20] = assay: Analgesic activity in Swiss albino mouse assessed as inhibition of acetic acid-induced abdominal contraction at 20 to 60 mg/kg, po measured after 30 mins; format: functional, organism-based; details: Abdominal cavity
[21] = target: T1, P2X purinoceptor 7 (Rattus norvegicus); assay: Agonist activity at P2X7 in Sprague-Dawley rat synaptosome assessed as [3H]D-aspartate efflux at 100 uM for 120 secs by liquid scintillation counting; details: Brain
[22] = target: T1, P2X purinoceptor 7 (Rattus norvegicus); assay: Antagonist activity at P2X7 in Sprague-Dawley rat synaptosome assessed as inhibition of BzATP-induced [3H]D-aspartate efflux preincubated at 10 uM for 8 mins by liquid scintillation counting in absence of extracellular Ca2+; details: Brain; in short: as §2
[23] = target: T1, P2X purinoceptor 7 (Rattus norvegicus); assay: Antagonist activity at P2X7 in Sprague-Dawley rat synaptosome assessed as inhibition of BzATP-induced [3H]D-aspartate efflux preincubated at 10 uM for 8 mins by liquid scintillation counting; details: Brain; in short: as §2

## CCOc1ccc(Nc2ccc(/C(=C3C=C/C(=[N+](/CC)Cc4cccc(S(=O)(=O)[O-])c4)C=C/3C)c3ccc(N(CC)Cc4cccc(S(=O)(=O)[O-])c4)cc3C)cc2)cc1.[Na+] [BRILLIANT BLUE G]
Rattus norvegicus [1]
  inhibition: inactive
Rattus norvegicus [2]
  Activity: 37.1 g
Rattus norvegicus [3]
  Activity: 49.6 g
Rattus norvegicus [4]
  Activity: 2.21 mL
Rattus norvegicus [5]
  Activity: 50.8 g
Rattus norvegicus [6]
  Activity: 45.6 g
Rattus norvegicus [7]
  Activity: 36.2 g
Rattus norvegicus [8]
  Activity: 40.2 g
Rattus norvegicus [9]
  Activity: 2.17 mL
Rattus norvegicus [10]
  Activity: 47.2 g
Rattus norvegicus [11]
  Activity: 43.8 g
Rattus norvegicus [12]
  Activity: 38.5 g
Rattus norvegicus [13]
  Activity: 2.63 mL
Rattus norvegicus [14]
  Activity: 46.3 g
Mus musculus [15]
  inhibition: Active
Rattus norvegicus [16]
  Activity: 43.1 g
[17]
  inhibition: Active
[18]
  inhibition: Active
Rattus norvegicus [19]
  Activity: 38.7 g

## O=C(NC1(C(=O)NCCc2c[nH]cn2)C2CC3CC(C2)CC1C3)c1ccccc1 (stereo not drawn)
Mus musculus [20]
  inhibition: Active

## Nc1ncnc2c1ncn2[C@@H]1O[C@H](COP(=O)(O)OP(=O)(O)OP(=O)(O)O)[C@@H](OC(=O)c2ccc(C(=O)c3ccccc3)cc2)[C@H]1O
[21]
  Activity: Active

## Clc1cccc(-c2nnnn2Cc2cccnc2)c1Cl
[22]
  inhibition: Active
[23]
  inhibition: Active

From ChEMBL document CHEMBL2407036, “Flow Synthesis and Biological Studies of an Analgesic Adamantane Derivative That Inhibits P2X7-Evoked Glutamate Release” (ACS Med Chem Lett, 2013)
